The term EC50 denotes the concentration at which the effect is half-maximal. In general, half-life refers to how long it takes for the measured level to halve. Higher therefore signals slow decline. A word on the solubility: it is how much of the substance goes into solution per volume. Read a high solubility as a readily soluble substance.

Values after ≈ are worked out from the molar mass of the structure shown. Some results are limits rather than exact numbers.

Data set [1] can be described thus: Therapeutic index, ratio of EC50 for human cells to EC50 for Trypanosoma brucei. The settings on record: human cells versus Trypanosoma brucei, read-out: Ratio EC50. The method, boiled down: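 Index = EC50 against the most sensitive mammalian line (HEK 293, Hep G2, BJ, Raji) divided by EC50 against T.b. brucei.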
Data set [2] in a line: Chemical stability in phosphate buffered saline at pH 3 after 14 days. Type of data set: physicochemical. The settings on record: buffer, pH 3, 336 h. The method, boiled down:
(§1)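 Stability in PBS (pH 3, 5 and 7.4) followed over 14 days for non-metabolic degradation.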

The test system of another data set is BJ. Put plainly: Cytotoxicity against human BJ cells after 72 hrs by alamar blue assay. Type of data set: cell-based.
For another data set, the system named is HepG2. Put plainly: Cytotoxicity against human HepG2 cells after 72 hrs by alamar blue assay. Type of data set: cell-based. The following applies: hepg2, 72 h. (In general: Alamar Blue is a resazurin reagent that responds to reducing activity.)
A short description of data set [3]: Chemical stability in dimethyl sulfoxide at pH 5 after 14 days. The following applies: buffer, pH 5, 336 h. Type of data set: physicochemical. In outline:
(§2)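 DMSO stability followed over 14 days for non-metabolic degradation.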

The nature of data set [4]: Toxicity in human erythrocyte assessed as hemolysis at 10 uM after 5 hrs. Type of data set: cell-based. The following applies: erythrocytes, read-out: Activity. In outline:
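Human erythrocytes washed three times after spinning whole blood at 1000g for 5 min. Test compound at 10 µM final, 2% hematocrit. PBS negative control; 0.4% saponin dilution series as standard. After centrifugation, supernatant absorbance read at 414 nm and % hemolysis taken from the calibration curve. Triplicate.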

Data set [5] in a line: Chemical stability in phosphate buffered saline at pH 7.4 after 14 days. Type of data set: physicochemical. The settings on record: buffer, pH 7.4, 336 h. The method, boiled down: as §1
Data set [6] is described as follows: Permeability of the compound assessed as ratio of compound in acceptor chamber to amount of compound in donor chamber at pH 5 by PAMPA assay. Type of data set: ADME. Background: In PAMPA a lipid-coated filter parts donor from acceptor wells.
In the next data set the test system is Trypanosoma brucei. Description: Antitrypanosomal activity against Trypanosoma brucei after 48 hrs. Type of data set: functional, organism-based.
Data set [7] can be described thus: Chemical stability in dimethyl sulfoxide at pH 3 after 14 days. Type of data set: physicochemical. The following applies: buffer, pH 3, 336 h. The method, boiled down: as §2
A short description of data set [8]: Chemical stability in dimethyl sulfoxide at pH 7.4 after 14 days. Type of data set: physicochemical. The settings on record: buffer, pH 7.4, 336 h. The method, boiled down: as §2
A short description of data set [9]: Half life in CD1 mouse liver microsomes by UPLC-MS analysis. The settings on record: CD1, mouse, liver microsomes. Type of data set: ADME, Microsome. In outline: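 CD-1 female mouse liver microsomes in 0.1 M potassium phosphate pH 7.4 with EDTA and NADPH-regenerating solutions, 37 °C, shaken. Samples at 0, 0.5, 1 and 2 h quenched with cold acetonitrile containing caffeine internal standard. UPLC–MS (SIR) read-out. Log peak-area ratio versus time gives slope; k = −2.303 × slope, t1/2 = 0.693/k.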

The next data set has as its system HEK293. Description: Cytotoxicity against human HEK293 cells after 72 hrs by alamar blue assay. Type of data set: cell-based. The settings on record: hek293, 72 h.
The nature of data set [10]: Permeability of the compound assessed as ratio of compound in acceptor chamber to amount of compound in donor chamber at pH 7.4 by PAMPA assay. Type of data set: ADME.
Data set [11] is described as follows: Chemical stability in phosphate buffered saline at pH 5 after 14 days. Type of data set: physicochemical. The following applies: buffer, pH 5, 336 h. The method, boiled down: as §1
Data set [12] in a line: Permeability of the compound assessed as ratio of compound in acceptor chamber to amount of compound in donor chamber at pH 3 by PAMPA assay. Type of data set: ADME.
Data set [13] is described as follows: Half life in CD1 mouse plasma by UPLC-MS analysis. Type of data set: ADME, cell-free. The method, boiled down: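 Half-life in mouse plasma measured at 37 °C.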
A further data set deals with Raji. Put plainly: Cytotoxicity against human Raji cells after 72 hrs by alamar blue assay. Type of data set: cell-based.
In data set [14] the test system is Mus musculus. Put plainly: Stability of the compound in po dosed mouse blood assessed as 5-(2-cyano-6-(3,4-dichlorobenzylamino)-9H-purin-9-yl)pentanoic acid level after 1 hr. Type of data set: ADME, organism-based. The following applies: in vivo. In outline: (§3)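 Oral gavage of compound suspensions to female Balb/c mice; blood sampled retro-orbitally at 1, 2 and 4 h (one sample per mouse) and by cardiac puncture at 48 h. Parent compound and metabolites measured by UPLC–MS; metabolite identity assigned by MS/MS against a synthesized standard.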

Data set [15] can be described thus: Aqueous solubility of compound in deionized water. Type of data set: physicochemical. The method, boiled down: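 Aqueous solubility measured in deionized water.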
Data set [16] has as its system Mus musculus. Put plainly: Stability of the compound in po dosed mouse blood. Type of data set: ADME, organism-based. The following applies: in vivo. The method, boiled down:
as §3

As to `N#Cc1nc(NCc2ccc(Cl)c(Cl)c2)c2ncn(CCCCCO)c2n1`, in [1], the selectivity ratio was above 20. Further, the Stability entry in [2], in data set [3], in data set [5], in data set [7], in data set [8] and in data set [11] was “Stable” each time. Further, the Stability result with Mus musculus [14] and with Mus musculus [16] was “Unstable” throughout. In addition, the Activity entry in the data set with BJ, with HepG2, in the data set with HEK293 and with Raji was “Non-toxic” throughout. Moreover, in data set [4], the hemolysis at 5 h, 10 µM amounted to 0.7%. The Ratio is recorded as 1512 in [6], 1900 in data set [10] and 960 in [12]. The compound further registered a concentration giving a half-maximal response (EC50) in the data set with Trypanosoma brucei of 380 nM. Also, the values for the half-life in data set [9] and in data set [13] were 1.08 h and 38.3 h, respectively. In data set [15], the concentration in solution (solubility) was 16.1 µM (≈ 6.53 µg/mL).

The record behind these values is ChEMBL document CHEMBL1287760, “Optimization of purine-nitrile TbcatB inhibitors for use in vivo and evaluation of efficacy in murine models” (Bioorg Med Chem, 2010).
